ChEMBL document CHEMBL1629474, “Massive screening yields novel and selective Trypanosoma cruzi triosephosphate isomerase dimer-interface-irreversible inhibitors with anti-trypanosomal activity” (Eur J Med Chem, 2010)
Activity calls are given as the source filed them. No rule for the calls is given here.

Assays:
[1] = Selectivity for Trypanosoma cruzi triosephosphate isomerase over human triosephosphate isomerase
[2] = test system: Trypanosoma cruzi; experiment: Antiparasitic activity against Trypanosoma cruzi T2 epimastigotes assessed as growth inhibition at 25 uM after 5 days; format: functional
Method in brief: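 Late-log epimastigotes were grown axenically at 28 °C in BHI-tryptose with 5% fetal calf serum and seeded at 2×10^6/mL in medium containing compound (DMSO stock; final DMSO ≤1%, 1% DMSO control). Growth was read as A590 at day 0 and day 5. Inhibition = {1 − [(Ap − A0p)/(Ac − A0c)]} × 100. Means of two experiments.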

[3] = target: Triosephosphate isomerase, glycosomal (Trypanosoma cruzi) (UniProt P52270); experiment: Inhibition of Trypanosoma cruzi triosephosphate isomerase at 400 uM after 2 hrs
Triosephosphate isomerase, glycosomal (Trypanosoma cruzi), sequence (P52270 whole entry): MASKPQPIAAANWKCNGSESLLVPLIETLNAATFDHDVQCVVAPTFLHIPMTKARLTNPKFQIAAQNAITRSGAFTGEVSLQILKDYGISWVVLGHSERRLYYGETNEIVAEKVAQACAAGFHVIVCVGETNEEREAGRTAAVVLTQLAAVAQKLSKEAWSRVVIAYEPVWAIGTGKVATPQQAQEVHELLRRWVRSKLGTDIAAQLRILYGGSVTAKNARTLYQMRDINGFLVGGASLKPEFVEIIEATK
Method in brief: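 Recombinant E. coli-expressed enzyme, dialyzed into 100 mM triethanolamine/10 mM EDTA pH 7.4, was incubated with compound (DMSO stock) in 100 mM triethanolamine, 10 mM EDTA, pH 7.4, 10% DMSO at 36 °C for 2 h. An aliquot was then assayed for activity (glyceraldehyde 3-phosphate to dihydroxyacetone phosphate, α-glycerol phosphate dehydrogenase-coupled) with 5 ng enzyme. Irreversible inhibition was scored as loss of activity; means of two experiments.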

| SMILES | Ratio [1] | Activity [2] | inhibition [3] |
| --- | --- | --- | --- |
| CNC(=S)N/N=C/c1ccc([N+](=O)[O-])o1 | > 4 | Active | 22% |
| O=C(/C=C/c1ccc([N+](=O)[O-])o1)NC12CC3CC(CC(C3)C1)C2 | > 4 | Active | 16% |
| Cc1ccc2no[n+]([O-])c2c1 | > 4 | Active | 8% |
| CCCCCCNC(=O)N/N=C/C=C/c1ccc([N+](=O)[O-])o1 | > 4 | Active | 72% |
| [O-][n+]1onc2ccc(C=Cc3ccc(C(F)(F)F)cc3)cc21 | > 4 | Active | 33% |
| C=CCNC(=S)N/N=C/c1ccco1 | > 4 | Active | 12% |
| O=C(/C=C/c1ccc2c(c1)OCO2)c1ccccc1O | > 4 | Active | 29% |
| C/C(=C\c1ccc(N(C)C)cc1)[N+](=O)[O-] | > 4 | Active | 24% |
| [O-][n+]1onc2ccc(/C=C\c3ccc(Cl)cc3)cc21 | > 4 | Active | 5% |
| [O-][n+]1onc2ccc(/C=N/NC(=S)Nc3ccccc3)cc21 | > 4 | Active | 60% |
| [O-][n+]1onc2ccc(CN3CCN(C/C=C/c4ccccc4)CC3)cc21 | > 4 | Active | 0% |
| Cc1ccc2c(c1)[n+]([O-])c(C)n2O | > 4 | Active | 6% |
| O=C(N/N=C/c1ccc([N+](=O)[O-])o1)Oc1ccccc1 | > 4 | Active | 27% |
| O=[N+]([O-])c1ccccc1/C=N/N1CCOCC1 | > 4 | Active | 28% |
| O=[N+]([O-])c1ccccc1C=Cc1ccc2no[n+]([O-])c2c1 | > 4 | Active | 11% |
| O=S(=O)(/C=C\c1ccc2no[n+]([O-])c2c1)c1ccccc1 | > 4 | Active | 51% |
| Nc1ccc2c(c1)[n+]([O-])c1cc(Br)ccc1[n+]2[O-] | > 4 | Active | 59% |
| O=c1c2cc([N+](=O)[O-])ccc2n2n1CCCCC2 | > 4 | Active | 4% |
| O=[N+]([O-])c1ccc2c(c1)c(OCc1ccccc1)nn2CCOCCN1CCN(C/C=C/c2ccccc2)CC1 | > 4 | Active | 18% |
| Cc1nnc[n+]([O-])c1/C=C/c1ccc([N+](=O)[O-])s1 | > 4 | Active | 28% |
| CN(C/C=C/c1ccccc1)Cc1ccc2no[n+]([O-])c2c1 | > 4 | Active | 7% |
| O=C(N/N=C/c1ccc([N+](=O)[O-])o1)N1CCOCC1 | > 4 | Active | 0% |
| [O-][n+]1onc2ccc(CBr)cc21 | > 4 | Active | 10% |

| SMILES | Ratio [1] | Activity [2] | inhibition [3] |
| --- | --- | --- | --- |
| CCOC(=O)/C=C/c1ccc([N+](=O)[O-])o1 | > 4 | Active | 3% |
| O=C(CN1C(=O)c2ccccc2C1=O)c1ccccc1 | > 4 | Active | 0% |
| O=Cc1ccc(OCc2ccc3no[n+]([O-])c3c2)cc1 | > 4 | Active | 0% |
| O=C(O)c1ccc(-c2nsc(CO)n2)cc1 | > 4 | Active | 15% |
| Cc1c(/C=C/c2ccc(N(C)C)cc2)[n+]([O-])cn[n+]1[O-] | > 4 | Active | 26% |
| CCCCNC(=O)N/N=C/c1ccc([N+](=O)[O-])s1 | > 4 | Active | 18% |
| CC(=O)NCc1ccccc1 | > 4 | Active | 32% |
| N#Cc1ccc(C=Cc2ccc3no[n+]([O-])c3c2)cc1 | > 4 | Active | 0% |
| [O-][n+]1onc2ccc(/C=C/c3ccccc3)cc21 | > 4 | Active | 66% |
| O=C(/C=C/c1cccs1)c1ccccc1O | > 4 | Active | 25% |
| CC1[N+]([O-])=c2ccc(Cc3ccccc3)cc2=[N+]1[O-] (centres undefined) | > 4 | Active | 25% |
| CC1(C)[N+]([O-])=c2ccc(/C=C/c3ccc4c(c3)OCO4)cc2=[N+]1[O-] | > 4 | Active | 23% |
| O=[N+]([O-])c1ccc2c(c1)[n+]([O-])c1n2CCOC1 | > 4 | Active | 14% |
| C=CCNC(=S)N/N=C/C=C/c1ccc([N+](=O)[O-])o1 | > 4 | Active | 12% |
| [O-][n+]1onc2ccc(C=Cc3ccccc3F)cc21 | > 4 | Active | 9% |
| CCOC(=O)c1nsc(-c2cc(C(C)(C)C)c(O)c(C(C)(C)C)c2)n1 | > 4 | Active | 65% |
| CCCCCCNC(=O)N/N=C/c1ccc([N+](=O)[O-])s1 | > 4 | Active | 14% |
| O=C(O)c1ccc(/C=C\c2ccc3no[n+]([O-])c3c2)cc1 | > 4 | Active | 6% |
| [O-][N+]1=c2ccc(/C=N/O)cc2=[N+]([O-])C12CCCC2 | > 4 | Active | 2% |
| [O-][n+]1onc(-c2ccccc2)c1CN1CCN(c2ccccc2)CC1 | > 4 | Active | 27% |
| Cc1nnc[n+]([O-])c1/C=C/c1ccc(Cl)cc1 | > 4 | Active | 15% |
| CCCCCCN/N=C/c1no[n+]([O-])c1C | > 4 | Active | 55% |
| CCOC(=O)c1[nH]c(=O)n(CCc2ccccc2)c1C | > 4 | Active | 0% |

| SMILES | Ratio [1] | Activity [2] | inhibition [3] |
| --- | --- | --- | --- |
| CCCCCCOC(=O)N/N=C/C=C/c1ccc([N+](=O)[O-])o1 | > 4 | Active | 39% |
| C=CCNC(=S)N/N=C/c1ccc([N+](=O)[O-])s1 | > 4 | Active | 58% |
| O=[N+]([O-])c1ccc2c(c1)c(OCc1ccccc1)nn2CCOCCN1CCSCC1 | > 4 | Active | 12% |
| C=CCNC(=S)N/N=C/c1ccc([N+](=O)[O-])o1 | > 4 | Active | 6% |
| Cc1ccc2c(c1)=[N+]([O-])C1(CCCC1)[N+]=2[O-] | > 4 | Active | 27% |
| O=S(=O)(NCc1ccccc1)NCc1ccccc1 | > 4 | Active | 76% |
| COC(=O)N/N=C/c1ccc2nonc2c1 | > 4 | Active | 16% |
| O=C1C(=Cc2ccc([N+](=O)[O-])s2)C(=O)N(C2CCCCC2)S(=O)(=O)N1C1CCCCC1 | > 4 | Active | 49% |
| O=C(c1ccc2no[n+]([O-])c2c1)N1CCOCC1 | > 4 | Active | 7% |
| COc1nn(CCOCCN2CCN(C/C=C/c3ccccc3)CC2)c2ccc([N+](=O)[O-])cc12 | > 4 | Active | 0% |
| O=S(=O)(NCCc1ccccc1)NCCc1ccccc1 | > 4 | Active | 0% |
| COc1ccc(/C=C/c2c(C)[n+]([O-])nc[n+]2[O-])cc1 | > 4 | Active | 27% |
| Cc1nnc[n+]([O-])c1/C=C/c1ccc(N(C)C)cc1 | > 4 | Active | 8% |
| COC(=O)N/N=C/c1ccc([N+](=O)[O-])o1 | > 4 | Active | 0% |
| Cc1nnsc1CO | > 4 | Active | 29% |
| O=C(N/N=C/c1ccc([N+](=O)[O-])s1)N1CCOCC1 | > 4 | Active | 5% |
| O=C(/C=C/c1ccccc1)c1ccccc1O | > 4 | Active | 15% |
| C=CCNC(=S)N/N=C/C=C/c1ccc([N+](=O)[O-])s1 | > 4 | Active | 26% |
| CCN(CC)CCCNS(=O)(=O)NCCCN(CC)CC | > 4 | Active | 0% |
| Cc1ccc(S(=O)(=O)NCc2ccco2)cc1 | > 4 | Active | 8% |
| [O-][n+]1onc2ccc(/C=C\c3ccccc3)cc21 | > 4 | Active | 0% |
| [O-][n+]1onc(-c2ccccc2)c1CCl | > 4 | Active | 65% |
